The source of these data is ChEMBL document CHEMBL1138680, “Phenoxyphenyl pyridines as novel state-dependent, high-potency sodium channel inhibitors” (J Med Chem, 2004).

For assay [1], the species on record is Rattus norvegicus. Put plainly: Inhibition of native TTX-R sodium currents in acutely dissociated rat dorsal root ganglion (DRG). Type of assay: functional. The essentials:
(§1)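 Acutely dissociated neurons from newborn Sprague Dawley rat pups were plated on poly-D-lysine and recorded for up to two weeks. The HEK-293 fractional-response protocol was used, but with a 1-s depolarizing prepulse and a 5-ms hyperpolarizing gap. Fractional responses were collected at three or more concentrations per drug. Ki came from a logistic fit of the partial concentration–inhibition curves.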

Assay [2] in a line: Ratio between Kr to Ki. It is filed as functional.
In assay [3] the target is Sodium channel protein type 2 subunit alpha (Rattus norvegicus) (UniProt P04775). The experiment in a line: Dissociation constant for binding to inactivated state of rat brain NaIIa (rNav1.2) -B2 cell line stably expressed in HEK293 Cells.
Assay [4] is filed under the species Rattus norvegicus. The experiment in a line: Inhibition of native TTX-S sodium currents in acutely dissociated rat dorsal root ganglion (DRG). Type of assay: functional. The essentials: as §1
For assay [5], the target named is Sodium channel protein type 2 subunit alpha, Nav1.2 (Rattus norvegicus) (UniProt P04775). Put plainly: Dissociation constant for binding to resting state of rat brain NaIIa (rNav1.2) -B2 cell line stably expressed in HEK293 Cells.

Regarding `Cc1cc(OCCN2CCCCC2)cc(-c2ccc(Oc3ccc(F)cc3)cc2)n1`, the results for the Inhibition activity in assay [1] and in assay [4] were 0.08 µM and 0.14 µM, respectively. For the same compound, the Ratio in assay [2] worked out at 362. In assay [3], the Ki worked out at 170 nM. This compound also showed a kR in assay [5] of 63.4 µM.
The like results for `NC(=O)c1cccc(-c2ccc(Oc3ccc(F)cc3)cc2)n1` were, in that order, 0.27 µM, 0.1 µM, 252, 90 nM and 24.2 µM.
For `COc1cc(C(N)=O)nc(-c2ccc(Oc3ccc(F)cc3)cc2)c1`, in assay [2], the Ratio worked out at 24. In addition, in assay [3], the Ki is 360 nM. This compound also registered a kR in assay [5] of 87.7 µM.
`Cc1cc(N(C)C)cc(-c2ccc(Oc3ccc(F)cc3)cc2)n1`: the Inhibition activity in assay [1] is 0.34 µM; in assay [4] it was 0.53 µM. Further, the Ratio in assay [2] was determined as 122. Also, the Ki in assay [3] came to 386 nM. The kR in assay [5] turned out to be 47.1 µM.
In assay [3], `NC(=O)c1ccnc(-c2ccc(Oc3ccc(F)cc3)cc2)c1` showed a Ki of 2640 nM.
For `NC(=O)N1c2ccccc2C=Cc2ccccc21` [CARBAMAZEPINE], the Inhibition activity in assay [1] was determined as 111 µM; in assay [4], 28 µM.
With `NC(=O)N/N=C/c1ccc(Oc2ccc(F)cc2)cc1`, the Inhibition activity in assay [1] worked out at 0.26 µM; in assay [4], 0.25 µM. Also, the Ratio in assay [2] came out at 100. The compound also registered a Ki in assay [3] of 350 nM. The compound further displayed a kR in assay [5] of 34 µM.
For the compound `NC(=O)c1cccnc1-c1ccc(Oc2ccc(F)cc2)cc1`, in assay [2], the Ratio came out at 5. In assay [3], this compound had a Ki of 13400 nM. Moreover, in assay [5], the kR is 63.7 µM.
Regarding `NC(=O)c1cc(N2CCOCC2)cc(-c2ccc(Oc3ccc(F)cc3)cc2)n1`, the Inhibition activity in assay [1] stood at 0.1 µM; in assay [4], 0.06 µM. Also, the Ratio in assay [2] is 94. In assay [3], this compound gave a Ki of 120 nM. The compound further came in with a kR in assay [5] of 11.6 µM.
The like results for `COc1cc(C(=O)NCCN(C)C)nc(-c2ccc(Oc3ccc(F)cc3)cc2)c1` were, in that order, 1.56 µM, 0.18 µM, 90, 250 nM and 23 µM.
In the case of `Nc1nnc(-c2cccc(Cl)c2Cl)c(N)n1` [LAMOTRIGINE], the Inhibition activity in assay [1] worked out at 103 µM; in assay [4], 38.4 µM.
For the compound `O=C(NCCN1CCCCC1)c1cncc(-c2ccc(Oc3ccc(F)cc3)cc2)c1`, in assay [2], the Ratio was 68. The compound also returned a Ki in assay [3] of 150 nM. This compound also came in with a kR in assay [5] of 10.5 µM.
With `O=C(NCCN1CCCCC1)c1cccc(-c2ccc(Oc3ccc(F)cc3)cc2)n1`, in assay [1], the Inhibition activity amounted to 0.06 µM. Besides, in assay [2], the Ratio stood at 154. The same compound registered a Ki in assay [3] of 20 nM. For the same compound, the kR in assay [5] is 4.3 µM.
In assay [3], `NC(=O)c1ccc(-c2ccc(Oc3ccc(F)cc3)cc2)nc1` had a Ki of 3750 nM.
`O=C(NCCN1CCCCC1)c1ccc(-c2ccc(Oc3ccc(F)cc3)cc2)nc1`: the Inhibition activity is 1.56 µM in assay [1] and 1 µM in assay [4]. In assay [2], the Ratio was 180. The Ki in assay [3] turned out to be 590 nM. Besides, the kR in assay [5] was found to be 107 µM.
